According to ChEMBL document CHEMBL2321753, “Synthesis and biological evaluation of radioiodinated quinacrine-based derivatives for SPECT imaging of Aβ plaques” (Eur J Med Chem, 2013):
pKi: −log10 of the molar value. Blank lines part the entries; values can stand above or below the compound they belong to.

Experiments:
[1] = target: Amyloid-beta precursor protein (Homo sapiens, UniProt P05067); assay: Displacement of [125I]IMPY from amyloid beta (1 to 42) (unknown origin) after 3 hrs by gamma counting
Outline: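 Filtered through GF/B filters and bound radioactivity gamma-counted. IC50 from displacement curves of three independent experiments; Ki calculated with the Cheng–Prusoff equation.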

Pancreas [2] = assay: Biodistribution in ddY mouse pancreas at 0.1 to 0.4 uCi, iv after 10 mins by gamma counting; format: ADME, organism-based; conditions: in vivo
Outline: (§1)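 [125I]ligand (0.1–0.4 µCi) in 100 µL PBS (pH 7.4) containing 30 µL DMSO, injected into the tail vein of ddY mice (5 weeks, 22–25 g). Mice sacrificed at 2, 10, 30 and 60 min. Organs removed, weighed and gamma-counted. Values are % injected dose per gram, except stomach as % dose per organ. Mean (SD) of 3–6 mice per time point.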

Blood [3] = assay: Biodistribution in ddY mouse blood at 0.1 to 0.4 uCi, iv after 60 mins by gamma counting; format: ADME, organism-based; conditions: in vivo, 1 h; outline: as §1
Brain [4] = assay: Biodistribution in ddY mouse brain at 0.1 to 0.4 uCi, iv after 2 mins by gamma counting; format: ADME, organism-based; conditions: in vivo; outline: as §1
Spleen [5] = assay: Biodistribution in ddY mouse spleen at 0.1 to 0.4 uCi, iv after 30 mins by gamma counting; format: ADME, organism-based; conditions: in vivo, 0.5 h; outline: as §1
Spleen [6] = assay: Biodistribution in ddY mouse spleen at 0.1 to 0.4 uCi, iv after 10 mins by gamma counting; format: ADME, organism-based; conditions: in vivo; outline: as §1
Brain [7] = assay: Biodistribution in ddY mouse brain at 0.1 to 0.4 uCi, iv after 30 mins by gamma counting; format: ADME, organism-based; conditions: in vivo, 0.5 h; outline: as §1
Stomach [8] = assay: Biodistribution in ddY mouse stomach assessed per organ at 0.1 to 0.4 uCi, iv after 60 mins by gamma counting; format: ADME, organism-based; conditions: in vivo, 1 h; outline: as §1
Kidney [9] = assay: Biodistribution in ddY mouse kidney at 0.1 to 0.4 uCi, iv after 60 mins by gamma counting; format: ADME, organism-based; conditions: in vivo, 1 h; outline: as §1
Lung [10] = assay: Biodistribution in ddY mouse lung at 0.1 to 0.4 uCi, iv after 2 mins by gamma counting; format: ADME, organism-based; conditions: in vivo; outline: as §1
Pancreas [11] = assay: Biodistribution in ddY mouse pancreas at 0.1 to 0.4 uCi, iv after 60 mins by gamma counting; format: ADME, organism-based; conditions: in vivo, 1 h; outline: as §1
Heart [12] = assay: Biodistribution in ddY mouse heart at 0.1 to 0.4 uCi, iv after 2 mins by gamma counting; format: ADME, organism-based; conditions: in vivo; outline: as §1
Brain [13] = assay: Biodistribution in ddY mouse brain at 0.1 to 0.4 uCi, iv after 10 mins by gamma counting; format: ADME, organism-based; conditions: in vivo; outline: as §1
Intestine [14] = assay: Biodistribution in ddY mouse intestine at 0.1 to 0.4 uCi, iv after 2 mins by gamma counting; format: ADME, organism-based; conditions: in vivo; outline: as §1
Spleen [15] = assay: Biodistribution in ddY mouse spleen at 0.1 to 0.4 uCi, iv after 2 mins by gamma counting; format: ADME, organism-based; conditions: in vivo; outline: as §1
Intestine [16] = assay: Biodistribution in ddY mouse intestine at 0.1 to 0.4 uCi, iv after 60 mins by gamma counting; format: ADME, organism-based; conditions: in vivo, 1 h; outline: as §1
[17] = n-octanol-sodium phosphate buffer partition co-efficient, log D of the compound at pH 7.4 by shake flask method; format: physicochemical
Outline: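 Shake-flask partition between n-octanol and sodium phosphate buffer, pH 7.4, shaken 10 min at room temperature, then centrifuged. Weighed 0.5 mL samples of each layer counted. log D from the ratio of cpm per gram of octanol to cpm per gram of buffer; n = 3.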

Blood [18] = assay: Biodistribution in ddY mouse blood at 0.1 to 0.4 uCi, iv after 10 mins by gamma counting; format: ADME, organism-based; conditions: in vivo; outline: as §1
Intestine [19] = assay: Biodistribution in ddY mouse intestine at 0.1 to 0.4 uCi, iv after 10 mins by gamma counting; format: ADME, organism-based; conditions: in vivo; outline: as §1
Stomach [20] = assay: Biodistribution in ddY mouse stomach assessed per organ at 0.1 to 0.4 uCi, iv after 10 mins by gamma counting; format: ADME, organism-based; conditions: in vivo; outline: as §1
Lung [21] = assay: Biodistribution in ddY mouse lung at 0.1 to 0.4 uCi, iv after 30 mins by gamma counting; format: ADME, organism-based; conditions: in vivo, 0.5 h; outline: as §1
Intestine [22] = assay: Biodistribution in ddY mouse intestine at 0.1 to 0.4 uCi, iv after 30 mins by gamma counting; format: ADME, organism-based; conditions: in vivo, 0.5 h; outline: as §1
Brain [23] = assay: Biodistribution in ddY mouse brain at 0.1 to 0.4 uCi, iv after 60 mins by gamma counting; format: ADME, organism-based; conditions: in vivo, 1 h; outline: as §1
Liver [24] = assay: Biodistribution in ddY mouse liver at 0.1 to 0.4 uCi, iv after 10 mins by gamma counting; format: ADME, organism-based; conditions: in vivo; outline: as §1
Spleen [25] = assay: Biodistribution in ddY mouse spleen at 0.1 to 0.4 uCi, iv after 60 mins by gamma counting; format: ADME, organism-based; conditions: in vivo, 1 h; outline: as §1
Blood [26] = assay: Biodistribution in ddY mouse blood at 0.1 to 0.4 uCi, iv after 30 mins by gamma counting; format: ADME, organism-based; conditions: in vivo, 0.5 h; outline: as §1
Lung [27] = assay: Biodistribution in ddY mouse lung at 0.1 to 0.4 uCi, iv after 10 mins by gamma counting; format: ADME, organism-based; conditions: in vivo; outline: as §1
Kidney [28] = assay: Biodistribution in ddY mouse kidney at 0.1 to 0.4 uCi, iv after 10 mins by gamma counting; format: ADME, organism-based; conditions: in vivo; outline: as §1
Heart [29] = assay: Biodistribution in ddY mouse heart at 0.1 to 0.4 uCi, iv after 30 mins by gamma counting; format: ADME, organism-based; conditions: in vivo, 0.5 h; outline: as §1
Lung [30] = assay: Biodistribution in ddY mouse lung at 0.1 to 0.4 uCi, iv after 60 mins by gamma counting; format: ADME, organism-based; conditions: in vivo, 1 h; outline: as §1
Kidney [31] = assay: Biodistribution in ddY mouse kidney at 0.1 to 0.4 uCi, iv after 30 mins by gamma counting; format: ADME, organism-based; conditions: in vivo, 0.5 h; outline: as §1
Pancreas [32] = assay: Biodistribution in ddY mouse pancreas at 0.1 to 0.4 uCi, iv after 30 mins by gamma counting; format: ADME, organism-based; conditions: in vivo, 0.5 h; outline: as §1
Kidney [33] = assay: Biodistribution in ddY mouse kidney at 0.1 to 0.4 uCi, iv after 2 mins by gamma counting; format: ADME, organism-based; conditions: in vivo; outline: as §1
Stomach [34] = assay: Biodistribution in ddY mouse stomach assessed per organ at 0.1 to 0.4 uCi, iv after 2 mins by gamma counting; format: ADME, organism-based; conditions: in vivo; outline: as §1
Pancreas [35] = assay: Biodistribution in ddY mouse pancreas at 0.1 to 0.4 uCi, iv after 2 mins by gamma counting; format: ADME, organism-based; conditions: in vivo; outline: as §1
Blood [36] = assay: Biodistribution in ddY mouse blood at 0.1 to 0.4 uCi, iv after 2 mins by gamma counting; format: ADME, organism-based; conditions: in vivo; outline: as §1
Liver [37] = assay: Biodistribution in ddY mouse liver at 0.1 to 0.4 uCi, iv after 60 mins by gamma counting; format: ADME, organism-based; conditions: in vivo, 1 h; outline: as §1
Stomach [38] = assay: Biodistribution in ddY mouse stomach assessed per organ at 0.1 to 0.4 uCi, iv after 30 mins by gamma counting; format: ADME, organism-based; conditions: in vivo, 0.5 h; outline: as §1
Heart [39] = assay: Biodistribution in ddY mouse heart at 0.1 to 0.4 uCi, iv after 10 mins by gamma counting; format: ADME, organism-based; conditions: in vivo; outline: as §1
Liver [40] = assay: Biodistribution in ddY mouse liver at 0.1 to 0.4 uCi, iv after 2 mins by gamma counting; format: ADME, organism-based; conditions: in vivo; outline: as §1
Liver [41] = assay: Biodistribution in ddY mouse liver at 0.1 to 0.4 uCi, iv after 30 mins by gamma counting; format: ADME, organism-based; conditions: in vivo, 0.5 h; outline: as §1
Heart [42] = assay: Biodistribution in ddY mouse heart at 0.1 to 0.4 uCi, iv after 60 mins by gamma counting; format: ADME, organism-based; conditions: in vivo, 1 h; outline: as §1

Chain of Amyloid-beta precursor protein (P05067 whole entry): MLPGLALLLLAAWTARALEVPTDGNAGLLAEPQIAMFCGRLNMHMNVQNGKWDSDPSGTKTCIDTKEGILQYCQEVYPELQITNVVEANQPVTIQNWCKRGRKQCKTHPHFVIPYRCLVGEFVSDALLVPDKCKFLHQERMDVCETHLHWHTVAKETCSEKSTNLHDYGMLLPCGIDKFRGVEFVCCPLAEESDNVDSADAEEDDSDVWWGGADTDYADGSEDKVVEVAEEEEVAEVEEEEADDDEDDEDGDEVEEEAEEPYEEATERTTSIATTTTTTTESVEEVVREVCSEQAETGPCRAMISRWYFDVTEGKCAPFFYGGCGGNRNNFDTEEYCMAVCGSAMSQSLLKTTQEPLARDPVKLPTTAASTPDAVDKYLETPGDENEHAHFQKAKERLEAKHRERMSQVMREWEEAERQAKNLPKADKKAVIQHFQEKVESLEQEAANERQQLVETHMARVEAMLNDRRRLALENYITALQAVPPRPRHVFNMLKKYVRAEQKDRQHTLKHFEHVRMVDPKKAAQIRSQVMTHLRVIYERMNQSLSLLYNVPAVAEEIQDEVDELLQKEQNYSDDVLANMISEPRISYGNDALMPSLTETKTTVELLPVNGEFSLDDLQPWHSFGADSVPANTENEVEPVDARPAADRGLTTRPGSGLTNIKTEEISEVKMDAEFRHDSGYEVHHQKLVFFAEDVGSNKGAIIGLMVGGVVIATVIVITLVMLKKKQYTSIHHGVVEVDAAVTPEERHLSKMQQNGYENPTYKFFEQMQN

SMILES: COc1ccc2nc3cc([125I])ccc3c(N)c2c1
Drug uptake (Pancreas [2]): 11.52 % ID/g
Drug uptake (Blood [3]): 0.49 % ID/g
Drug uptake (Brain [4]): 1.35 % ID/g
Drug uptake (Spleen [5]): 10.6 % ID/g
Drug uptake (Spleen [6]): 14.65 % ID/g
Drug uptake (Brain [7]): 1.27 % ID/g
Drug uptake (Stomach [8]): 1.74 %ID
Drug uptake (Kidney [9]): 3.58 % ID/g
Drug uptake (Lung [10]): 9.91 % ID/g
Drug uptake (Pancreas [11]): 0.76 % ID/g
Drug uptake (Heart [12]): 4.46 % ID/g
Drug uptake (Brain [13]): 3.16 % ID/g
Drug uptake (Intestine [14]): 1.86 % ID/g
Drug uptake (Spleen [15]): 4.7 % ID/g
Drug uptake (Intestine [16]): 11.2 % ID/g
logD [17]: 2.13
Drug uptake (Blood [18]): 2.09 % ID/g
Drug uptake (Intestine [19]): 14.19 % ID/g
Drug uptake (Stomach [20]): 6.58 %ID
Drug uptake (Lung [21]): 5.04 % ID/g
Drug uptake (Intestine [22]): 17.49 % ID/g
Drug uptake (Brain [23]): 0.19 % ID/g
Drug uptake (Liver [24]): 14.79 % ID/g
Drug uptake (Spleen [25]): 3.28 % ID/g
Drug uptake (Blood [26]): 1.46 % ID/g
Drug uptake (Lung [27]): 14.29 % ID/g
Drug uptake (Kidney [28]): 22.51 % ID/g
Drug uptake (Heart [29]): 2.26 % ID/g
Drug uptake (Lung [30]): 1.4 % ID/g
Drug uptake (Kidney [31]): 12.64 % ID/g
Drug uptake (Pancreas [32]): 4.98 % ID/g
Drug uptake (Kidney [33]): 9.81 % ID/g
Drug uptake (Stomach [34]): 0.99 %ID
Drug uptake (Pancreas [35]): 4.34 % ID/g
Drug uptake (Blood [36]): 1.15 % ID/g
Drug uptake (Liver [37]): 2.84 % ID/g
Drug uptake (Stomach [38]): 6.66 %ID
Drug uptake (Heart [39]): 4.57 % ID/g
Drug uptake (Liver [40]): 6.24 % ID/g
Drug uptake (Liver [41]): 8.4 % ID/g
Drug uptake (Heart [42]): 0.49 % ID/g

SMILES: COc1c2ccc([125I])cc2nc2ccc(N(C)C)cc12
Drug uptake (Pancreas [2]): 2.47 % ID/g
Drug uptake (Blood [3]): 5.17 % ID/g
Drug uptake (Brain [4]): 2.09 % ID/g
Drug uptake (Spleen [5]): 5.4 % ID/g
Drug uptake (Spleen [6]): 4.07 % ID/g
Drug uptake (Brain [7]): 1.6 % ID/g
Drug uptake (Stomach [8]): 4.33 %ID
Drug uptake (Kidney [9]): 4.81 % ID/g
Drug uptake (Lung [10]): 7.17 % ID/g
Drug uptake (Pancreas [11]): 1.14 % ID/g
Drug uptake (Heart [12]): 5.83 % ID/g
Drug uptake (Brain [13]): 1.96 % ID/g
Drug uptake (Intestine [14]): 1.86 % ID/g
Drug uptake (Spleen [15]): 5.09 % ID/g
Drug uptake (Intestine [16]): 11.2 % ID/g
logD [17]: 1.81
Drug uptake (Blood [18]): 7 % ID/g
Drug uptake (Intestine [19]): 14.19 % ID/g
Drug uptake (Stomach [20]): 5.1 %ID
Drug uptake (Lung [21]): 6.67 % ID/g
Drug uptake (Intestine [22]): 17.49 % ID/g
Drug uptake (Brain [23]): 0.71 % ID/g
Drug uptake (Liver [24]): 20.71 % ID/g
Drug uptake (Spleen [25]): 2.43 % ID/g
Drug uptake (Blood [26]): 6.52 % ID/g
Drug uptake (Lung [27]): 6.66 % ID/g
Drug uptake (Kidney [28]): 8.99 % ID/g
Drug uptake (Heart [29]): 4.09 % ID/g
Drug uptake (Lung [30]): 3.87 % ID/g
Drug uptake (Kidney [31]): 10.72 % ID/g
Drug uptake (Pancreas [32]): 2.29 % ID/g
Drug uptake (Kidney [33]): 10.94 % ID/g
Drug uptake (Stomach [34]): 1.83 %ID
Drug uptake (Pancreas [35]): 4.11 % ID/g
Drug uptake (Blood [36]): 8.34 % ID/g
Drug uptake (Liver [37]): 10.79 % ID/g
Drug uptake (Stomach [38]): 4.2 %ID
Drug uptake (Heart [39]): 3.78 % ID/g
Drug uptake (Liver [40]): 20.78 % ID/g
Drug uptake (Liver [41]): 18.54 % ID/g
Drug uptake (Heart [42]): 2.38 % ID/g

SMILES: COc1ccc2nc3cc(I)ccc3c(OC)c2c1
pKi [1]: 7.54

The remaining lines, values ahead:

pKi [1]: 7.86
SMILES: CNc1c2ccc(I)cc2nc2ccc(OC)cc12

pKi [1]: 7.08
SMILES: COc1ccc2nc3cc(I)ccc3c(N)c2c1
